The subject of test [1] is Enterococcus faecium. Kind of test: Antibacterial activity against vancomycin-susceptible Enterococcus faecium ATCC19434 assessed as bacterial growth inhibition incubated for 24 hrs by CLSI protocol based broth microdilution method. The following applies: ATCC19434, 24 h. (In broth dilution the organism is exposed to a series of concentrations in liquid medium.)
Another test deals with Bacillus pumilus. Kind of test: Antibacterial activity against penicillin-susceptible Bacillus pumilus CMCC 63202 assessed as bacterial growth inhibition by broth dilution method. The conditions noted are these: time 24 hrs. Format: functional. The method in brief: (§1)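 Broth microdilution in Mueller Hinton broth. A 0.5 McFarland suspension was diluted tenfold, giving an inoculum of 1.5 × 10⁷ cfu/mL. This was added to 2-fold serial compound dilutions from […]. Plates were incubated aerobically at 37 °C for 24 h. MIC was the lowest concentration with no visible turbidity.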

Test [2] concerns Streptococcus pyogenes. Kind of test: Antibacterial activity against erythromycin-susceptible Streptococcus pyogenes clinical isolate 1 assessed as bacterial growth inhibition incubated for 24 hrs by CLSI protocol based broth microdilution method. Format: functional.
For test [3], the system named is Streptococcus pyogenes. Kind of test: Antibacterial activity against erythromycin-resistant Streptococcus pyogenes 2 assessed as bacterial growth inhibition incubated for 24 hrs by CLSI protocol based broth microdilution method. Format: functional.
For another test, the system named is Escherichia coli. Description: Antibacterial activity against penicillin-susceptible Escherichia coli ATCC 25922 assessed as inhibition of bacterial growth measured by broth microdilution method. Format: functional. The conditions noted are these: time 24 hrs. The essentials: as §1
Another test has as its system Pseudomonas aeruginosa. Description: Antibacterial activity against penicillin-susceptible Pseudomonas aeruginosa ATCC27853 assessed as bacterial growth inhibition incubated for 24 hrs by CLSI protocol based broth microdilution method. Format: functional.
Another test concerns Bacillus subtilis. Description: Antibacterial activity against penicillin-susceptible Bacillus subtilis ATCC 9372 assessed as bacterial growth inhibition incubated for 24 hrs by CLSI protocol based broth microdilution method. Format: functional.
For test [4], the system named is Staphylococcus aureus. Description: Antibacterial activity against erythromycin-susceptible Staphylococcus aureus ATCC 25923 assessed as bacterial growth inhibition incubated for 24 hrs by CLSI protocol based broth microdilution method. The class given is functional.
In test [5] the test system is Staphylococcus aureus. Description: Antibacterial activity against penicillin-resistant Staphylococcus aureus assessed as inhibition of bacterial growth measured by broth microdilution method. Format: functional. The conditions noted are these: time 24 hrs. The method in brief:
(§2)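 Broth microdilution MIC. A 0.5 McFarland suspension was diluted 10-fold and added at 1.5 × 10⁷ cfu/mL to 2-fold dilutions (0.125–64) in Mueller Hinton broth. Incubated aerobically 24 h at 37 °C. MIC was the lowest concentration with no visible turbidity.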

Test [6] concerns Staphylococcus epidermidis. Description: Antibacterial activity against penicillin-resistant Staphylococcus epidermidis assessed as inhibition of bacterial growth measured by broth microdilution method. The class given is functional. The following applies: time 24 hrs.
Test [7] relates to Staphylococcus aureus. Description: Antibacterial activity against methicillin-resistant Staphylococcus aureus ATCC 43300 assessed as inhibition of bacterial growth by broth microdilution method. The class given is functional. The conditions noted are these: time 24 hrs. The method in brief:
as §2

Test [8] has as its system Staphylococcus aureus. Kind of test: Antibacterial activity against Staphylococcus aureus assessed as inhibition of bacterial growth measured by broth microdilution method. Format: functional. The conditions noted are these: time 24 hrs. The method in brief:
as §1

The subject of a further test is Enterococcus faecalis. Description: Antibacterial activity against vancomycin-resistant Enterococcus faecalis ATCC 51299 assessed as bacterial growth inhibition incubated for 24 hrs by CLSI protocol based broth microdilution method. The class given is functional.
Test [9] concerns Enterococcus faecium. Description: Antibacterial activity against vancomycin-resistant Enterococcus faecium ATCC 51559 assessed as bacterial growth inhibition incubated for 24 hrs by CLSI protocol based broth microdilution method. The following applies: ATCC 51559, 24 h.

SMILES strings stand for the structures. Values after ≈ are worked out from the molar mass of the structure shown. A value given as a limit tells only on which side of the number the result lay.

What is called MIC is the lowest concentration that inhibits growth of the organism. For the compound `CN[C@H](CC(C)C)C(=O)N[C@H]1C(=O)N[C@@H](CC(N)=O)C(=O)N[C@H]2C(=O)N[C@H]3C(=O)N[C@H](C(=O)N[C@H](C(=O)O)c4cc(O)cc(O)c4-c4cc3ccc4O)[C@H](O)c3ccc(c(Cl)c3)Oc3cc2cc(c3O[C@@H]2O[C@H](CO)[C@@H](O)[C@H](O)[C@H]2O[C@H]2C[C@](C)(N)[C@H](O)[C@H](C)O2)Oc2ccc(cc2Cl)[C@H]1O` [VANCOMYCIN], the MIC was 2 µg/mL (≈ 1.38 µM) in the test with Enterococcus faecium [1]; 2 µg/mL (≈ 1.38 µM) in the test with Bacillus pumilus; 0.25 µg/mL (≈ 0.173 µM) with Streptococcus pyogenes [2]; 1 µg/mL (≈ 0.69 µM) in the test with Streptococcus pyogenes [3]; over 64 µg/mL in the test with Escherichia coli; over 64 µg/mL in the test on Pseudomonas aeruginosa. The minimal inhibitory concentration (MIC) in the test with Bacillus subtilis was determined as 0.5 µg/mL (≈ 0.345 µM).

Regarding `COc1ccccc1C#Cc1c2ccccc2[n+](C)c2ccccc12.[I-]`, the MIC with Bacillus pumilus was 2 µg/mL; in the test with Streptococcus pyogenes [2] it was 16 µg/mL; in the test with Staphylococcus aureus [4] it was 8 µg/mL; in the test with Staphylococcus aureus [5], 16 µg/mL; with Streptococcus pyogenes [3] it was 16 µg/mL; with Escherichia coli, over 64 µg/mL. Moreover, the MIC in the test on Pseudomonas aeruginosa is over 64 µg/mL; with Bacillus subtilis, 8 µg/mL; in test [6], 16 µg/mL; in the test on Staphylococcus aureus [7], 8 µg/mL; with Staphylococcus aureus [8], 4 µg/mL.

As for `CCOc1ccc(C#Cc2c3ccccc3[n+](C)c3ccccc23)cc1.[I-]`, the MIC was 4 µg/mL in the test with Bacillus pumilus; 16 µg/mL in the test with Streptococcus pyogenes [2]; 4 µg/mL in the test on Staphylococcus aureus [4]; 8 µg/mL in the test with Staphylococcus aureus [5]; 8 µg/mL in the test on Streptococcus pyogenes [3]; over 64 µg/mL with Escherichia coli. Also, the MIC was over 64 µg/mL with Pseudomonas aeruginosa; 4 µg/mL with Bacillus subtilis; 8 µg/mL in test [6]; 4 µg/mL in the test on Staphylococcus aureus [7]; 4 µg/mL in the test on Staphylococcus aureus [8].

Turning to `Cc1ccccc1-c1c2ccccc2[n+](C)c2ccccc12.[I-]`, the MIC in the test with Bacillus pumilus was over 64 µg/mL; in the test on Streptococcus pyogenes [2], 64 µg/mL; in the test with Staphylococcus aureus [4], 8 µg/mL; in the test on Staphylococcus aureus [5], over 64 µg/mL; in the test with Streptococcus pyogenes [3], over 64 µg/mL; in the test on Escherichia coli, over 64 µg/mL. The MIC in the test with Pseudomonas aeruginosa is over 64 µg/mL; with Bacillus subtilis it was 32 µg/mL; in [6], over 64 µg/mL; with Staphylococcus aureus [7] it was over 64 µg/mL; in the test with Staphylococcus aureus [8], 64 µg/mL.

For `CCCCCCCCNc1c2ccccc2[n+](C)c2ccccc12.[Cl-]`, the MIC in the test with Bacillus pumilus was 16 µg/mL; with Streptococcus pyogenes [2], 16 µg/mL; in the test with Staphylococcus aureus [4], 8 µg/mL; in the test on Staphylococcus aureus [5], 4 µg/mL; with Streptococcus pyogenes [3], 16 µg/mL; in the test with Escherichia coli, over 64 µg/mL. Further, the minimum inhibitory concentration (MIC) in the test on Pseudomonas aeruginosa is over 64 µg/mL; in the test with Bacillus subtilis, 16 µg/mL; in test [6], 16 µg/mL; in the test with Staphylococcus aureus [7], 16 µg/mL; in the test on Staphylococcus aureus [8] it was 8 µg/mL.

For the compound `CCc1ccc(-c2c3ccccc3[n+](C)c3ccccc23)cc1.[I-]`, the MIC in the test with Bacillus pumilus is 4 µg/mL; in the test on Streptococcus pyogenes [2] it was 2 µg/mL; in the test on Staphylococcus aureus [4], 0.25 µg/mL; in the test with Staphylococcus aureus [5], 64 µg/mL; in the test with Streptococcus pyogenes [3], 4 µg/mL; in the test on Escherichia coli it was over 64 µg/mL. Further, the MIC is over 64 µg/mL in the test with Pseudomonas aeruginosa; 2 µg/mL in the test on Bacillus subtilis; 32 µg/mL in test [6]; 16 µg/mL in the test on Staphylococcus aureus [7]; 1 µg/mL in the test with Staphylococcus aureus [8].

As to `CCCCc1ccc(/C=C/c2c3ccccc3[n+](C)c3ccccc23)cc1.[I-]`, the MIC is 0.5 µg/mL in the test with Bacillus pumilus; 0.5 µg/mL in the test on Streptococcus pyogenes [2]; 1 µg/mL with Staphylococcus aureus [4]; 8 µg/mL with Staphylococcus aureus [5]; 0.5 µg/mL with Streptococcus pyogenes [3]; over 64 µg/mL in the test on Escherichia coli. In addition, the MIC was over 64 µg/mL in the test on Pseudomonas aeruginosa; 1 µg/mL with Bacillus subtilis; 2 µg/mL in [6]; 8 µg/mL in the test with Staphylococcus aureus [7]; 2 µg/mL with Staphylococcus aureus [8].

Take `C[n+]1c2ccccc2c(-c2cccc(F)c2)c2ccccc21.[I-]`: the MIC is 32 µg/mL in the test with Bacillus pumilus; 4 µg/mL in the test with Streptococcus pyogenes [2]; 8 µg/mL with Staphylococcus aureus [4]; over 64 µg/mL in the test on Staphylococcus aureus [5]; 16 µg/mL with Streptococcus pyogenes [3]; over 64 µg/mL in the test with Escherichia coli. The MIC in the test with Pseudomonas aeruginosa was over 64 µg/mL; in the test on Bacillus subtilis, 16 µg/mL; in test [6], over 64 µg/mL; in the test on Staphylococcus aureus [7], over 64 µg/mL; in the test on Staphylococcus aureus [8], 16 µg/mL.

`CCCc1ccc(-c2c3ccccc3[n+](C)c3ccccc23)cc1.[I-]`: the MIC is 2 µg/mL in the test on Bacillus pumilus; 1 µg/mL in the test on Streptococcus pyogenes [2]; 0.25 µg/mL in the test with Staphylococcus aureus [4]; 16 µg/mL in the test on Staphylococcus aureus [5]; 4 µg/mL with Streptococcus pyogenes [3]; over 64 µg/mL in the test with Escherichia coli. Moreover, the MIC in the test on Pseudomonas aeruginosa was over 64 µg/mL; with Bacillus subtilis, 1 µg/mL; in test [6], 8 µg/mL; in the test with Staphylococcus aureus [7] it was 4 µg/mL; in the test with Staphylococcus aureus [8] it was 0.25 µg/mL.

For `Cc1ccc(/C=C/c2c3ccccc3[n+](C)c3ccccc23)cc1.[I-]`, the MIC with Bacillus pumilus was 0.5 µg/mL; in the test on Streptococcus pyogenes [2], 0.25 µg/mL; in the test with Staphylococcus aureus [4], 0.5 µg/mL; in the test with Staphylococcus aureus [5], 8 µg/mL; in the test with Streptococcus pyogenes [3] it was 0.5 µg/mL; in the test with Escherichia coli it was 64 µg/mL. For the same compound, the MIC in the test with Pseudomonas aeruginosa is over 64 µg/mL; in the test with Bacillus subtilis, 1 µg/mL; in test [6], 2 µg/mL; with Staphylococcus aureus [7], 4 µg/mL; in the test on Staphylococcus aureus [8], 1 µg/mL.

As for `C[n+]1c2ccccc2c(C#Cc2ccccc2)c2ccccc21.[I-]`, the MIC in the test on Bacillus pumilus was 8 µg/mL; in the test on Streptococcus pyogenes [2] it was 4 µg/mL; with Staphylococcus aureus [4], 2 µg/mL; in the test on Staphylococcus aureus [5], 4 µg/mL; with Streptococcus pyogenes [3], 8 µg/mL; with Escherichia coli it was over 64 µg/mL. Also, the MIC with Pseudomonas aeruginosa is over 64 µg/mL; with Bacillus subtilis, 2 µg/mL; in [6] it was 4 µg/mL; in the test with Staphylococcus aureus [7] it was 2 µg/mL; in the test on Staphylococcus aureus [8], 2 µg/mL.

Take `C[n+]1c2ccccc2c(C#Cc2ccc(-c3ccccc3)cc2)c2ccccc21.[I-]`: the MIC is 8 µg/mL with Bacillus pumilus; 16 µg/mL in the test with Streptococcus pyogenes [2]; 8 µg/mL in the test with Staphylococcus aureus [4]; 16 µg/mL in the test with Staphylococcus aureus [5]; 16 µg/mL with Streptococcus pyogenes [3]; over 64 µg/mL in the test on Escherichia coli. Further, the MIC was over 64 µg/mL with Pseudomonas aeruginosa; 8 µg/mL in the test on Bacillus subtilis; over 64 µg/mL in the test with Enterococcus faecalis; 8 µg/mL in test [6]; over 64 µg/mL in the test on Enterococcus faecium [9]; 16 µg/mL in the test on Staphylococcus aureus [7]. Moreover, the MIC in the test on Staphylococcus aureus [8] stood at 16 µg/mL.

With `C[n+]1c2ccccc2c(/C=C/c2ccccc2)c2ccccc21.[I-]`, the MIC with Bacillus pumilus is 2 µg/mL; in the test on Streptococcus pyogenes [2] it was 0.25 µg/mL; in the test with Staphylococcus aureus [4], 0.5 µg/mL; with Staphylococcus aureus [5] it was 8 µg/mL; in the test with Streptococcus pyogenes [3] it was 0.5 µg/mL; in the test on Escherichia coli, over 64 µg/mL. In addition, the MIC was over 64 µg/mL in the test on Pseudomonas aeruginosa; 1 µg/mL with Bacillus subtilis; 8 µg/mL in test [6]; 4 µg/mL with Staphylococcus aureus [7]; 2 µg/mL in the test with Staphylococcus aureus [8].

Regarding `C[n+]1c2ccccc2c(-c2cccc([N+](=O)[O-])c2)c2ccccc21.[I-]`, the minimal inhibitory concentration (MIC) in the test on Bacillus pumilus was over 64 µg/mL; with Streptococcus pyogenes [2], 16 µg/mL; with Staphylococcus aureus [4], 16 µg/mL; with Staphylococcus aureus [5], over 64 µg/mL; with Streptococcus pyogenes [3], 64 µg/mL; with Escherichia coli it was over 64 µg/mL. The MIC is over 64 µg/mL in the test with Pseudomonas aeruginosa; 64 µg/mL with Bacillus subtilis; over 64 µg/mL in test [6]; 64 µg/mL with Staphylococcus aureus [7]; 32 µg/mL with Staphylococcus aureus [8].
